# Compound activity from PubChem.
# An excerpt weighted towards active compounds, which were near 4.6% of everything screened.
# TAAR1 antagonist = human TAAR1 antagonists, primary screen, Fluo-8 calcium fluorescence, CHO RD-HGA16 cells; antagonist; inhibition, % at 3 µM; 1.5% of 360,000 active;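 active means inhibition above a per-plate cutoff, the mean inhibition of test compounds on that plate plus 3 SD, cut at about 49% in these data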;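 further: 0% = DMSO plus EC80 beta-PEA response and 100% = DMSO alone without agonist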
# Target sequence (Q96RJ0 whole entry, looked up): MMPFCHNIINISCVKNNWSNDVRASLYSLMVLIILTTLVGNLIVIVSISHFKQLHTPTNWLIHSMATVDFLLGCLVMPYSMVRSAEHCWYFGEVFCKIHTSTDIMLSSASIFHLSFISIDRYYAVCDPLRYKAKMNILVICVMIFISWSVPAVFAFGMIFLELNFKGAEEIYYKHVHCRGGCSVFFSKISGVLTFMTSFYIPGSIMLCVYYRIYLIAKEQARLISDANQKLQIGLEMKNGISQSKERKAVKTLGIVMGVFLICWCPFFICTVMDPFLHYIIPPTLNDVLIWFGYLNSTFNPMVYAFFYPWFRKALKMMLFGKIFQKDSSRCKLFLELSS
#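 System: RD-HGA16 CHO cells with stable hTAAR1 and Gα16 | Probe or stimulus: EC80 β-phenethylamine stimulus | Dosing: 3 µM, single point | Times: Dye loading 75 min at 37 °C, then 30 min room temperature | Measured by: Fluo-8 calcium-sensitive fluorescence | Read-out basis: % inhibition of agonist calcium response | Replicates: n of 1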
# OX1R antag-1 = OX1R (HCRTR1) antagonists, primary screen, fluorescence, CHO/OX1R cells, Fluo-8 calcium, orexin A. Fluo-8 calcium fluorescence. inhibition, % at 5 µM. 0.43% of 330,000 active;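 active means inhibition above its plate's threshold, mean inhibition of all tested compounds on the plate plus 3 SD, cut at about 37% in these data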;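 further: 0% = orexin A challenge wells and 100% = SB-334867-A antagonist wells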
# TAAR1 ag = human TAAR1 agonists, primary screen, Fluo-8 calcium fluorescence, CHO RD-HGA16 cells; Trace amine-associated receptor 1 (Homo sapiens), Q96RJ0; vehicle wells 0%, saturating PEA agonist 100%; activation, % at 3 µM; 0.99% of 360,000 active; AID 624467, 2012;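 active means activation above the mean activation of all test compounds in the run plus 3 SD, cut at about 38% in these data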
#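 Test system: RD-HGA16 (CHO) cells co-expressing Gα16 and hTAAR1 | Doses: Single dose, 3 µM | Schedule: 17-24 h seeding, 75 min 37 °C dye, 30 min RT | Evaluation: % activation from peak over basal fluorescence ratio, DMSO-to-PEA scaled | Technique: Kinetic Fluo-8 calcium fluorescence | Benchmarks: Low control DMSO, high control PEA (EC100)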
# GPR7 antag = GPR7 receptor antagonists, primary screen, cell-based, fluorescence, single concentration; 1.1% of 290,000 active; Neuropeptides B/W receptor type 1 (Homo sapiens), P48145; GPR7-expressing cells, fluorescence antagonist assay; AID 1861, 2009; inhibition, % at 4.4 µM; in the data active means inhibition above about 16%, passing the limit was not always enough;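 further: cells stimulated with the agonist NPW; 0% = agonist with vehicle and 100% = vehicle without agonist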
# Target sequence (P48145 whole entry, looked up): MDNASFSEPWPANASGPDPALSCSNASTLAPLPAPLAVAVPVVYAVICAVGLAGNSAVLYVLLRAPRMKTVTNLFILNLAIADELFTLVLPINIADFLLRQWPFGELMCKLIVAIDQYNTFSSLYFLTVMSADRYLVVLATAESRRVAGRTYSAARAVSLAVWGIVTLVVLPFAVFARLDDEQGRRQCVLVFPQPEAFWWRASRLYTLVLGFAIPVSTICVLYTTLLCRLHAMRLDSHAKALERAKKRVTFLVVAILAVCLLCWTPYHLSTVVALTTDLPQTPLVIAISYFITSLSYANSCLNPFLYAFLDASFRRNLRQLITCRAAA
# OX1R antag-2 = antagonists of human orexin 1 receptor (OX1R); Orexin/Hypocretin receptor type 1 (Homo sapiens), O43613; OX1R-expressing cells, FRET antagonist read-out; inhibition, % at 6.6 µM; 1.8% of 330,000 active; in the data active means inhibition mostly above about 38%, no sharp cut-off; inactive means mostly below about 40%;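 further: 0% = agonist challenge alone and 100% = reference antagonist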
# CHO parental Ca = ATP-evoked calcium signal inhibitors, parental CHO, primary screen, counter-screen for OX1R antagonist project, cell-based, fluorescence, Fluo-8 calcium dye | parental CHO-K1, ATP-induced calcium, Fluo-8 fluorescence | inhibition, % at 5.6 µM | 0.63% of 330,000 active | AID 463079, 2010;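 active means inhibition above that plate's mean sample inhibition plus 3 SD, cut at about 26% in these data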;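 further: 0% = ATP-challenged DMSO wells and 100% = DMSO wells without ATP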
#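 Assay system: untransfected parental CHO cell line. Also added: ATP agonist challenge. Dosing: one dose, 5.6 µM nominal. Measured by: Fluo-8 fluorescence. Read-out: % inhibition. Benchmarks: ATP wells versus no-ATP DMSO wells. Repeats: no replicates.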
# TAAR1 nonsel count = nonselective antagonists in TAAR1 counter-screen cells, counter-screen for hTAAR1 antagonist project, cell-based, fluorescence, calcium. counterscreen cell line, antagonist mode. AID 651780, 2012. shares compounds with TAAR1 antagonist. 77% of 2,400 active. inhibition, % at 3 µM; in the data active means inhibition above about 22%;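 further: CHO-Ga16 host cells stimulated with ATP at an EC80 level; 0% = agonist EC80 plus vehicle and 100% = vehicle without agonist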
# TAAR1 antag conf = human TAAR1 antagonists, retest of hits, confirmation, cell-based, fluorescence. shares compounds with TAAR1 antagonist. TAAR1-expressing cells, fluorescence antagonist read-out. inhibition, % at 3 µM. 40% of 2,400 active. AID 651785, 2012; in the data active means inhibition above about 49%;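 further: CHO-Ga16 host cells challenged with agonist PEA near its EC80; 0% = agonist at EC80 plus vehicle and 100% = vehicle with no agonist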
# Ga16 ag counter = calcium activation in Ga16-expressing cells, counter-screen for TAAR1 antagonist project, cell-based, fluorescence; agonist counterscreen; activation, % at 3 µM; shares compounds with TAAR1 antagonist; 18% of 2,400 active; in the data active means activation above about 12%;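 further: 0% = vehicle wells and 100% = saturating stimulus response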
# TAAR1 ag count = TAAR1 activation by candidate antagonists – cell-based, fluorescence, counter-screen for TAAR1 antagonist project; 2% of 2,400 active; shares compounds with TAAR1 antagonist; AID 651955, 2012; activation, % at 3 µM; hTAAR1 cell line, agonist mode; in the data active means activation above about 37%;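 further: CHO cells stably expressing TAAR1 with calcium dye readout; 0% = DMSO vehicle and 100% = full agonist response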
# An asterisk follows results filed as active; . = no result shown; ! = a repeat was not active.
SMILES,TAAR1 antagonist,OX1R antag-1,TAAR1 ag,GPR7 antag,OX1R antag-2,CHO parental Ca,TAAR1 nonsel count,TAAR1 antag conf,Ga16 ag counter,TAAR1 ag count
CS(=O)(=O)N1CCN(c2ccccc2NC(=O)c2ccc([N+](=O)[O-])o2)CC1,8,-2,10,-15,35,-20,.,.,.,.
CC(=O)NC[C@H]1O[C@@H](n2ccc(N)nc2=O)[C@H](O)[C@@H]1O,-10,.,1,.,.,.,.,.,.,.
COc1ccc(-c2ccc3c(n2)CCCN3S(=O)(=O)c2ccccc2)cc1,78*,.,7,.,.,.,38*,52*,10,8
COc1ccc(OCCSc2nnc(CCNC(=O)c3ccc(Cl)c(Cl)c3)n2C)cc1,-4,7,14,-4,24,-27,.,.,.,.
CCN=C1SC(CC(=O)Nc2ccc(C(F)(F)F)cc2)C(=O)N1CC (stereo not given),77*,-5,24,-7,15,8,38*,65*,13*,14
CC(C)(C)c1ccc(CNc2ccc([N+](=O)[O-])cn2)cc1,68*,-12,1,2,8,5,14,39,12*,16
CCOc1ccc2[nH]c(C(=O)N/N=C/c3ccc(OC)cc3)cc2c1,70*,.,9,20,.,.,22*,55*,8,5
CC1(C)C(=O)N(CCN2CCC(C(=O)c3ccc(F)cc3)CC2)c2ccccc21,87*,-17,13,.,19,-14,37*,56*,12*,10
O=C1NC[C@@H](c2ccccc2)OC(=O)[C@H](Cc2ccc(F)cc2)C/C=C\C[C@@H]1CC(=O)N(CCO)Cc1ccccc1,67*,0,27,.,2,3,20,44,9,7
CN1CCN(c2ccccc2NC(=O)c2ccc(OCc3ccccc3)cc2)CC1,16,-20,12,4,7,-16,.,.,.,.
COc1cc(Nc2ccccn2)cc(C(=O)Nc2cccc(C(F)(F)F)c2)c1,54*,-20,7,.,13,-6,34*,46,7,2
COc1cc(/C=N/NC(=O)c2cccnc2)ccc1OC(=O)c1ccc2c(c1)OCO2,54*,-11,20,-8,26,-18,26*,29,9,17
Cc1ccccc1CSc1ccc2nnc(-c3ccccn3)n2n1,-58,-25,8,-9,7,-9,.,.,.,.
S=C(NCc1ccccc1)NNc1nc2ccccc2[nH]1,12,-38,15,-17,8,-4,.,.,.,.
Cc1ccc(C(=O)N/N=c2\oc3ccccc3cc2C(N)=O)cc1,-7,-24,6,-1,6,-15,.,.,.,.
O=[N+]([O-])c1ccc(N/N=C/c2c[nH]c3ccccc23)cc1,89*,45,25,22,11,47*,36*,63*,18*,9
CNC(=O)c1cc(S(=O)(=O)NCc2ccncc2)ccc1OC,-13,-4,1,-12,6,3,.,.,.,.
CCC(=O)N1CCN(c2ccc(Cl)cc2NC(=O)c2ccc([N+](=O)[O-])o2)CC1,24,-35,7,4,28,-22,.,.,.,.
O=C(C[C@H]1CC[C@@H]2[C@H](COC[C@H](O)CN2C(=O)c2cnccn2)O1)NCc1ccc(Cl)cc1,-7,.,1,.,.,.,.,.,.,.
O=C(Cc1cccs1)Nc1nc(-c2ccc(F)c(F)c2)cs1,72*,-14,7,-6,14,-5,39*,55*,6,3
CCOC(=O)C(CC)(CC)C(=O)/C=C/c1cccc(Br)c1,-7,-17,9,1,13,-19,.,.,.,.
O=C(COc1ccc(-c2ccccc2)cc1)N/N=C/c1cc(O)ccc1Br,53*,-34,-1,-11,19,-20,22*,28,1,0
CCc1ccc(NC(=O)c2cnc(N3CCN(c4ccccn4)CC3)c3ccccc23)cc1,68*,11,17,-25,46,-5,37*,55*,12*,10
CCOc1ccccc1N1CC(O)=C(c2nc3ccccc3s2)C1=N,66*,20,23,14,11,-9,26*,41,12*,10
O=C(Nc1ccccc1N1CCOCC1)c1cc(-c2ccco2)nc2ccccc12,62*,-22,18,-18,33,-44,29*,49*,8,9
SMILES,TAAR1 antagonist,OX1R antag-1,TAAR1 ag,GPR7 antag,OX1R antag-2,CHO parental Ca,TAAR1 nonsel count,TAAR1 antag conf,Ga16 ag counter,TAAR1 ag count
CCc1ccc(-c2nc(CN3CCC(C(=O)N4CCN(c5ccccn5)CC4)CC3)c(C)o2)cc1,-16,-28,13,-5,2,-16,.,.,.,.
Cc1nc2ccc(NC(=O)c3ccc(S(=O)(=O)N(C)c4ccccc4)cc3)cc2s1,59*,-13,21,-10,4,-9,33*,53*,11,6
CC(C)Sc1nc2ccccc2n2cnnc12,-22,3,9,-2,-2,6,.,.,.,.
Cn1c(=O)c2ncn(CC(=O)Nc3cccc(-c4nc5ccccc5s4)c3)c2n(C)c1=O,12,-32,11,4,35,-10,.,.,.,.
O=C(CCCOc1ccc(Cl)cc1Cl)N1CCCc2ccccc21,50*,-29,6,8,10,-42,14,12,0,-1
Cc1ccc(C)c(OCCC(=O)OCC(=O)NCCNC(=O)COC(=O)CCOc2cc(C)ccc2C)c1,87*,12,20,.,13,0,48*,68*,16*,18
Cc1ccccc1-c1nc(C(=O)NCC2CCCO2)cc2c1[nH]c1ccccc12 (stereo not given),55*,-30,0,6,14,-23,28*,37,5,0
